Published values pooled from the literature.
Each line is one published result; the experiments were not run side by side.
Target: Aurora kinase C (AURKC, Homo sapiens, UniProt Q9UQB9)
Residues used in one study (Q9UQB9 1-309): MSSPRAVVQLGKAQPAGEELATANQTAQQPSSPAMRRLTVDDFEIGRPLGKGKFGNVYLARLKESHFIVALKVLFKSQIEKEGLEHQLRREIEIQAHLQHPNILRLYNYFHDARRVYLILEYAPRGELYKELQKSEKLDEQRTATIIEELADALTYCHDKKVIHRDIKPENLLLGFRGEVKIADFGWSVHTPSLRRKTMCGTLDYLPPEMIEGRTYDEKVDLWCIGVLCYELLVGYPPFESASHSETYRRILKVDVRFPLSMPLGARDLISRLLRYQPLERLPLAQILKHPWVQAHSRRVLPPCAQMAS

CNS(=O)(=O)c1ccc(Nc2ncc(C(F)(F)F)c(N3CCC[C@](C)(O)C3)n2)c(C)c1 — remaining binding (binding; competition with immobilised ligand; 1 µM): 37%
Cc1ccc(NC(=O)c2ccnc(C(F)(F)F)c2)cc1-c1cc(OCCO)nc(N2CCOCC2)c1 — remaining binding (binding; competition with immobilised ligand; 1 µM): 83%
CC(C)S(=O)(=O)c1ccc2nccc(Nc3ccc4sc(C5CCCC5)nc4c3)c2c1 — activity vs control (enzyme activity; inhibitor; 1 µM): 101%
COc1ccc2oc(-c3ccc4nc(N)oc4c3)c/c(=N\c3ccccc3NC(=O)CCN)c2c1 — remaining binding (binding; 1 µM): 106%
CC#CC(=O)N1CCC[C@H]1c1nc(-c2ccc(C(=O)Nc3ccccn3)cc2)c2c(N)nccn12 — inhibition (enzyme activity; inhibitor; 1 µM): 18%
C[C@]1(O)CCCN(c2nc(Nc3ccc(S(=O)(=O)N[C@H]4CC[C@H](CN5CCN(c6ccc(C7CCC(=O)NC7=O)cc6F)CC5)CC4)cc3F)ncc2C(F)(F)F)C1 (stereo partly shown) — remaining binding (binding; competition with immobilised ligand; 1 µM): 97%
CCCCC(=O)Nc1ccc(-c2ccc3ncn(CCC)c(=O)c3c2)cn1 — remaining binding (binding; competition with immobilised ligand; 0.5 µM): 83%
C1=C/COCc2cc(ccc2OCCN2CCCC2)Nc2nccc(n2)-c2cccc(c2)COC/1 — remaining binding (binding; 0.1 µM): 96%
CO[C@@H]1[C@H](N(C)C(=O)c2ccccc2)C[C@H]2O[C@]1(C)n1c3ccccc3c3c4c(c5c6ccccc6n2c5c31)C(=O)NC4 — inhibition (enzyme activity; inhibitor; 1 µM): 99%
COc1ccc2[nH]c3c4[nH]c5ccc(OC)cc5c4c4c(c3c2c1)C(=O)NC4=O — remaining binding (binding; competition with immobilised ligand; 1 µM): 17%
